According to ChEMBL document CHEMBL3244402, “Branched-chain analogues of luteinizing hormone-releasing hormone” (1978):
Activity calls are given as the source filed them. No cut-off for these calls is given here. Square brackets hold non-standard residues; d marks the D form. Peptide text beside a SMILES is read from it. pGlu = O=C1CC[C@@H](C(=O)O)N1

Assays:
Rattus norvegicus [1] = test: In vivo inhibition of LH-RH receptor in immature rat assessed as inhibition of LH-RH-stimulated luteinizing hormone release in serum at 300 ug, sc administered 1 hr prior to LH-RH addition measured after 30 mins relative to vehicle-treated control; assay type: functional
Procedure, shortened: (§1)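 Immature male rats received 300 μg peptide sc in 20% propylene glycol-saline, or vehicle alone. Synthetic LH-RH (200 ng) or saline was injected at the same time or later, over a 4-h period. Blood was taken 30 min after LH-RH. Serum LH and FSH were measured by radioimmunoassay (double antibody for LH), and percent inhibition of serum gonadotropin was calculated.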

Rattus norvegicus [2] = test: In vivo inhibition of LH-RH receptor in immature rat assessed as inhibition of LH-RH-stimulated luteinizing hormone release in serum at 300 ug, sc administered 4 hrs prior to LH-RH addition measured after 30 mins relative to vehicle-treated control; assay type: functional; procedure, shortened: as §1
Rattus norvegicus [3] = test: In vivo inhibition of LH-RH receptor in immature rat assessed as inhibition of LH-RH-stimulated follicle-stimulating hormone release in serum at 300 ug, sc administered 1 hr prior to LH-RH addition measured after 30 mins relative to vehicle-treated control; assay type: functional; procedure, shortened: as §1
Rattus norvegicus [4] = test: In vivo inhibition of LH-RH receptor in immature rat assessed as inhibition of LH-RH-stimulated follicle-stimulating hormone release in serum at 300 ug, sc administered 4 hrs prior to LH-RH addition measured after 30 mins relative to vehicle-treated control; assay type: functional; procedure, shortened: as §1
Rattus norvegicus [5] = test: Antiovulatory activity in Sprague-Dawley rat at 1.5 mg, sc administered at 12 pm on proestrous day relative to vehicle-treated control; assay type: functional
Procedure, shortened: (§2)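 Adult female SD rats (~200 g), 14 h light/10 h dark, with vaginal smears checked daily from 14 days after arrival. Only rats with at least two successive regular 4-day cycles were used. Peptide was given sc in propylene glycol-saline on the proestrous afternoon. Rats were killed the next day and oviducts inspected for ova. Read-out was % inhibition of ovulation and ova count (±SE) in ovulating rats.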

Rattus norvegicus [6] = test: Antiovulatory activity in Sprague-Dawley rat at 1 mg, sc administered at 12 pm on proestrous day relative to vehicle-treated control; assay type: functional; procedure, shortened: as §2
Rattus norvegicus [7] = test: Antiovulatory activity in Sprague-Dawley rat at 1.5 mg, sc administered at 9 am on proestrous day relative to vehicle-treated control; assay type: functional
Rattus norvegicus [8] = test: In vivo activation of LH-RH receptor in immature rat assessed as release of luteinizing hormone in serum at 50 ng, sc measured over 4 hrs by double antibody radioimmunoassay; assay type: functional, organism-based
Procedure, shortened: (§3)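 Immature male rats were injected sc with agonist, LH-RH or saline and followed over 0.25–4 h, with blood sampled at intervals. Serum LH was measured by double antibody radioimmunoassay and FSH by radioimmunoassay, against NIH-LH-S17 and NIAMD-rat-FSH-RP1 standards.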

Rattus norvegicus [9] = test: In vivo activation of LH-RH receptor in immature rat assessed as release of follicle-stimulating hormone in serum at 50 ng, sc measured over 4 hrs by radioimmunoassay; assay type: functional, organism-based; procedure, shortened: as §3
Rattus norvegicus [10] = test: In vivo activation of LH-RH receptor in immature rat assessed as release of follicle-stimulating hormone relative to control; assay type: functional; procedure, shortened: as §3
Rattus norvegicus [11] = test: In vivo activation of LH-RH receptor in immature rat assessed as release of luteinizing hormone relative to control; assay type: functional; procedure, shortened: as §3
Rattus norvegicus [12] = test: In vivo inhibition of LH-RH receptor in immature rat assessed as inhibition of LH-RH-stimulated luteinizing hormone release in serum at 300 ug, sc administered 0.5 hrs prior to LH-RH addition measured after 30 mins relative to vehicle-treated control; assay type: functional; procedure, shortened: as §1
Rattus norvegicus [13] = test: In vivo inhibition of LH-RH receptor in immature rat assessed as inhibition of LH-RH-stimulated luteinizing hormone release in serum at 300 ug, sc administered 2 hrs prior to LH-RH addition measured after 30 mins relative to vehicle-treated control; assay type: functional; procedure, shortened: as §1

Structure (SMILES)	inhibition (INH) (Rattus norvegicus [1])	inhibition (INH) (Rattus norvegicus [2])	inhibition (INH) (Rattus norvegicus [3])	inhibition (INH) (Rattus norvegicus [4])	inhibition (INH) (Rattus norvegicus [6])	other results
CC(=O)Oc1ccccc1C(=O)NCCCC[C@@H](NC(=O)[C@H](Cc1ccc(O)cc1)NC(=O)[C@H](CO)NC(=O)[C@@H](Cc1c[nH]c2ccccc12)NC(=O)[C@@H](Cc1ccccc1)NC(=O)[C@@H]1CCC(=O)N1)C(=O)N[C@@H](CC(C)C)C(=O)N[C@@H](CCCNC(=N)N)C(=O)N1CCC[C@H]1C(=O)NCC(N)=O	57%	18%	23%	13%		inhibition (INH) (Rattus norvegicus [5]): 11%
CC(C)C[C@H](NC(=O)[C@@H](Cc1ccccc1)NC(=O)[C@H](Cc1ccc(O)cc1)NC(=O)[C@H](CO)NC(=O)[C@@H](Cc1c[nH]c2ccccc12)NC(=O)[C@@H](Cc1ccccc1)NC(=O)[C@@H]1CCC(=O)N1)C(=O)N[C@@H](CCCNC(=N)N)C(=O)N1CCC[C@H]1C(=O)NCC(N)=O	84%	52%	65%	77%	83%	inhibition (INH) (Rattus norvegicus [7]): 67%
CC(C)C[C@H](NC(=O)CNC(=O)[C@H](Cc1ccc(O)cc1)NC(=O)[C@H](CO)NC(=O)[C@H](Cc1c[nH]c2ccccc12)NC(=O)[C@H](Cc1cnc[nH]1)NC(=O)[C@@H]1CCC(=O)N1)C(=O)N[C@@H](CCCNC(=N)N)C(=O)N1CCC[C@H]1C(=O)NCC(N)=O						Activity (Rattus norvegicus [8]): Active; Activity (Rattus norvegicus [9]): Active
COc1ccc2c(c1)c(CC(=O)NCCCC[C@@H](NC(=O)[C@H](Cc1ccc(O)cc1)NC(=O)[C@H](CO)NC(=O)[C@@H](Cc1c[nH]c3ccccc13)NC(=O)[C@@H](Cc1ccccc1)NC(=O)[C@@H]1CCC(=O)N1)C(=O)N[C@@H](CC(C)C)C(=O)N[C@@H](CCCNC(=N)N)C(=O)N1CCC[C@H]1C(=O)NCC(N)=O)c(C)n2C(=O)c1ccc(Cl)cc1	7%	0%	0%	0%		inhibition (INH) (Rattus norvegicus [5]): 0%
CC(C)C[C@H](NC(=O)[C@@H](CCCCN)NC(=O)[C@H](Cc1ccc(O)cc1)NC(=O)[C@H](CO)NC(=O)[C@H](Cc1c[nH]c2ccccc12)NC(=O)[C@H](Cc1cnc[nH]1)NC(=O)[C@@H]1CCC(=O)N1)C(=O)N[C@@H](CCCNC(=N)N)C(=O)N1CCC[C@H]1C(=O)NCC(N)=O						Activity (Rattus norvegicus [10]): 300%; Activity (Rattus norvegicus [11]): 300%
CC(C)C[C@H](NC(=O)[C@@H](CCCCNC(=O)[C@H](Cc1ccc(O)cc1)NC(=O)[C@H](CO)NC(=O)[C@@H](Cc1c[nH]c2ccccc12)NC(=O)[C@@H](Cc1ccccc1)NC(=O)[C@@H]1CCC(=O)N1)NC(=O)[C@H](Cc1ccc(O)cc1)NC(=O)[C@H](CO)NC(=O)[C@@H](Cc1c[nH]c2ccccc12)NC(=O)[C@@H](Cc1ccccc1)NC(=O)[C@@H]1CCC(=O)N1)C(=O)N[C@@H](CCCNC(=N)N)C(=O)N1CCC[C@H]1C(=O)NCC(N)=O	62%	47%	43%	41%	73%	inhibition (INH) (Rattus norvegicus [7]): 50%
CC(C)C[C@H](NC(=O)[C@@H](CCCCN)NC(=O)[C@H](Cc1ccc(O)cc1)NC(=O)[C@H](CO)NC(=O)[C@@H](Cc1c[nH]c2ccccc12)NC(=O)[C@@H](Cc1ccccc1)NC(=O)[C@@H]1CCC(=O)N1)C(=O)N[C@@H](CCCNC(=N)N)C(=O)N1CCC[C@H]1C(=O)NCC(N)=O ([pGlu][dF][dW]SY[dK]LRPG-NH2)	36%	38%	37%	18%	0%	
CC(C)C[C@H](NC(=O)[C@@H](CCCCNC(=O)c1ccccc1)NC(=O)[C@H](Cc1ccc(O)cc1)NC(=O)[C@H](CO)NC(=O)[C@@H](Cc1c[nH]c2ccccc12)NC(=O)[C@@H](Cc1ccccc1)NC(=O)[C@@H]1CCC(=O)N1)C(=O)N[C@@H](CCCNC(=N)N)C(=O)N1CCC[C@H]1C(=O)NCC(N)=O		0%			11%	inhibition (INH) (Rattus norvegicus [12]): 76%; inhibition (INH) (Rattus norvegicus [13]): 40%
